Sampled rows, rich in hits. Any-hit rate of the full collection: about 2.2%.
core dimer inh – inhibitors of HCV core protein dimerization, primary screen, biochemical, TR-FRET, high-throughput; TR-FRET GST/Flag-core106 dimerization, 1536-well; inhibition, % at 5 µM; 300,000 tested, 0.33% active;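 active = inhibition above the mean of all tested compounds plus 3 SD, set per screening campaign, cut at about 45% in these data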
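assay system = GST-tagged and Flag-tagged HCV core protein residues 1-106 | controls = unlabelled core106 and no-GST-core106 wells | incubation = compound-protein-antibody incubation 4 h at 22.5 °C | probe or stimulus = Eu donor and XL665 acceptor anti-tag antibodies | read-out = % inhibition based on acceptor/donor emission ratio | signal = TR-FRET 671 and 617 nm emission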
GPR7 antagonist – GPR7 receptor antagonists, primary screen, cell-based, fluorescence, single concentration. GPR7-expressing cells, fluorescence antagonist assay. inhibition, % at 4.4 µM. 290,000 tested, 1.1% active. AID 1861, 2009; in the data active = inhibition above about 16%, passing the limit was not always enough;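 also: cells stimulated with the agonist NPW; 0% = agonist with vehicle and 100% = vehicle without agonist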
GRK2 inh – compounds blocking aptamer binding on GRK2 – biochemical, human GRK2, bead flow cytometry, HTS, primary screen | Beta-adrenergic receptor kinase 1 (Homo sapiens), P25098 | FAM-aptamer displacement from GRK2 | inhibition of aptamer binding, % at 10 µM | 330,000 tested, 0.59% active | AID 488847, 2010;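 active = inhibition of aptamer binding above 40%, roughly 3 SD of noise, on plates passing a quality check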;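 also: median bead fluorescence of bound FAM aptamer so fluorescent compounds give negative values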
Target sequence (P25098 whole entry, looked up): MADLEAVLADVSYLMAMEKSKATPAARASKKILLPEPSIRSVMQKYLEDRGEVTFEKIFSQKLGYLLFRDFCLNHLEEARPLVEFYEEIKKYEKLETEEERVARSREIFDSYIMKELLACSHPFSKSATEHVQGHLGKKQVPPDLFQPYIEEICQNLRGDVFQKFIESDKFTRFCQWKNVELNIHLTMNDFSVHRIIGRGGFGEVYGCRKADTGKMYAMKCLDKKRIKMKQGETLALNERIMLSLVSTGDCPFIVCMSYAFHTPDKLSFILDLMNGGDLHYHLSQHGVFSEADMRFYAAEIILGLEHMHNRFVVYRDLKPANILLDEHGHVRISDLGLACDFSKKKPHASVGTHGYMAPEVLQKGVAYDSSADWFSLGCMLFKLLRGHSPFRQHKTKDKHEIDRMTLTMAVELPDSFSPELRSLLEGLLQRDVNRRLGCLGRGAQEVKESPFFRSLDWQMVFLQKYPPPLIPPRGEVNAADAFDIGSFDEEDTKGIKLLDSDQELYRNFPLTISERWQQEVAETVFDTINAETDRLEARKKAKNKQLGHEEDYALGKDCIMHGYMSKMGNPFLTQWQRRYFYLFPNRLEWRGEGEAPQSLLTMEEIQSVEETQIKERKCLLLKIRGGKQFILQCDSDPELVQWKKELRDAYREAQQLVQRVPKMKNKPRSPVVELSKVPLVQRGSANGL
NS3 helicase inh – inhibitors of HCV NS3 helicase, primary screen, biochemical, Cy5 molecular beacon fluorescence; Hepatitis C virus NS3 helicase; NS3 helicase DNA unwinding; inhibition, % at 10.9 µM; 290,000 tested, 0.56% active; AID 1800, 2009;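 active = inhibition above the mean of all tested compounds plus 3 SD, set per campaign, cut at about 35% in these data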;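 also: 0% = DMSO wells and 100% = thioflavine S control wells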
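System: NS3 helicase fragment of HCV / Schedule: 1 h at 25 °C / Control set: DMSO alone as 0% and 110 µM thioflavine S as 100% / Reagent: Cy5/quencher beacon DNA duplex and ATP to start / Technique: Cy5 fluorescence / Replication: singlicate / Evaluation: % inhibition of end-to-start signal ratio versus controls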
DNA FID counter – compounds displacing fluorescent DNA intercalator, primary screen, artefact control for HCV NS3 helicase inhibitor project, biochemical, FID fluorescence; inhibition, % at 7.9 µM; DNA fluorescent intercalator displacement; 290,000 tested, 0.17% active; in the data active = inhibition above about 37%;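 also: 0% = vehicle and 100% = reference compound; higher means more ethidium bromide displaced from hairpin DNA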
DAGLB inh – DAGLB lipase inhibitors, primary screen, biochemical, fluorescence, HTS. Diacylglycerol lipase-beta (Homo sapiens), Q8NCG7. AID 504411, 2011. inhibition, % at 5.17 µM. HEK293T DAGLB membrane lysate, EnzChek fluorogenic substrate. 340,000 tested, 0.059% active; in the data active = inhibition above about 34%;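 also: 0% = enzyme with vehicle and 100% = wells lacking enzyme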
GRK2 inh confirm – GRK2 aptamer-displacing inhibitors, retest, confirmation, biochemical, cherry pick 1, bead flow cytometry; shares compounds with GRK2 inh; bead-bound GRK2, FAM-aptamer displacement; aptamer displacement, % at 10 µM; 2,000 tested, 4% active; AID 504451, 2011;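 active = aptamer displacement above 40%, near three times the noise of non-fluorescent compounds, on plates passing quality checks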;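 also: negative values mostly reflect intrinsic compound fluorescence rather than true enhancement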
Aptamer quench – counter-screen for GRK2 aptamer inhibitors: fluorescent aptamer quenchers; shares compounds with GRK2 inh; Fluorescent RNA aptamer beads, quenching, flow cytometry; stronger effect = higher value; fluorescence change (kMESF span), kMESF (no concentration beside the values); 110 tested, under 10 active;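 active = compounds whose bead fluorescence drops by more than 37 kMESF across the dose range, marking them as dye quenchers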
FAM quench CP1 – counter-screen for GRK2 aptamer inhibitors: fluorescent aptamer quenchers | shares compounds with GRK2 inh | Carboxyfluorescein RNA aptamer on beads, flow cytometry quenching; stronger effect = lower value | fluorescence response (% of DMSO), % at 10 µM | 2,000 tested, under 10 active | AID 504580;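 active = compounds that quench the bead-bound fluorescent RNA probe, cutting fluorescence to under half of the solvent control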;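 also: counterscreen run without GRK2 so only probe quenching by compound is measured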
GRK2 CP2 – GRK2 aptamer-displacing inhibitors, hit retest, confirmation, biochemical, cherry pick 2, bead flow cytometry; inhibition of aptamer binding, % at 10 µM; shares compounds with GRK2 inh; bead-bound GRK2, FAM-aptamer displacement; AID 504782, 2011; 360 tested, under 10 active;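 active = inhibition of aptamer binding above 40%, about triple the noise seen with nonglowing compounds, on plates passing quality control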;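 also: negative values mostly come from compounds that fluoresce themselves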
FAM quench CP2 – quenches fluorescent RNA aptamer, GRK2 hit artifact; shares compounds with GRK2 inh; carboxyfluorescein RNA aptamer beads, flow cytometry quenching; stronger effect = lower value; fluorescence response vs DMSO, % at 10 µM; 360 tested, under 10 active; AID 588494;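 active = response vs DMSO under 50%, meaning signal dropped by over half, treated as fluorescence quencher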;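 also: labelled aptamer on streptavidin beads without GRK2 as a quench counter-screen; 100% = bead fluorescence of DMSO wells and lower means quenching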
Numbers without * were called inactive.

Screening CCNc1nc(NCC)n2c(SCC(=O)Nc3ccccc3OC(F)F)nnc2n1 returned GRK2 inh 22, DAGLB inh 1, GRK2 CP2 -2 and FAM quench CP2 101.
For CN1CCc2c(sc(NC(=O)CS(=O)(=O)c3ccccc3)c2C(N)=O)C1 the results were core dimer inh -1, GRK2 inh 3, DAGLB inh -2, GRK2 CP2 -4 and FAM quench CP2 100.
Screening COc1ccc(OC)c2nc(-c3ccc4c(c3)OCO4)ccc12 returned core dimer inh -6, GPR7 antagonist -2, GRK2 inh 42*, NS3 helicase inh -10, DNA FID counter -24, DAGLB inh -5, GRK2 CP2 3 and FAM quench CP2 101.
`COc1ccc(-c2n[nH]c(C)c2-c2cnn(-c3ccccc3)c2)c(O)c1C` gave core dimer inh -1, GPR7 antagonist -18, GRK2 inh 0, NS3 helicase inh -30, DNA FID counter -18 and DAGLB inh -3.
Screening Cc1ccccc1C(=O)NNC(=O)c1cccc([N+](=O)[O-])c1 returned core dimer inh 2, GPR7 antagonist 2, GRK2 inh 60*, NS3 helicase inh -1, DNA FID counter -5, DAGLB inh 0, GRK2 inh confirm -4 and FAM quench CP1 101.
Screening Oc1ccc(-c2nccc(-c3ccc(Br)cc3)n2)cc1 returned core dimer inh 2, GPR7 antagonist -17, GRK2 inh 6, NS3 helicase inh -23, DNA FID counter -5, DAGLB inh -2, GRK2 inh confirm -5 and FAM quench CP1 100.
For Cc1nn(CC(=O)N(C)Cc2ccc(F)cc2)c(C)c1[N+](=O)[O-] the results were core dimer inh -8, GPR7 antagonist 1, GRK2 inh 100*, NS3 helicase inh -8, DNA FID counter -2, DAGLB inh -1, GRK2 CP2 7 and FAM quench CP2 102.
COc1ccc(NC(=O)c2ccccc2NC(=O)CSc2ccc(Cl)cc2)cc1 was read as core dimer inh 21, GPR7 antagonist -3, GRK2 inh 47*, NS3 helicase inh 6, DNA FID counter 3, DAGLB inh -2, GRK2 inh confirm 0 and FAM quench CP1 106.
`COc1ccc(CCN(C)C(=S)NC(=O)c2ccc(F)cc2Cl)cc1OC` gave core dimer inh 7, GPR7 antagonist 3, GRK2 inh 0, NS3 helicase inh -7, DNA FID counter -24 and DAGLB inh -1.
COc1cc(/C=C2\CCc3c2nc2ccccc2c3C(=O)O)cc(OC)c1OC was read as core dimer inh 10, GPR7 antagonist -5, GRK2 inh 62*, NS3 helicase inh 20, DNA FID counter -27, DAGLB inh 2, GRK2 inh confirm 45*, Aptamer quench 0.3 and FAM quench CP1 100.
For Cc1cc(C[n+]2ncsc2N)c2ncccc2c1 the results were core dimer inh -2, GPR7 antagonist -6, GRK2 inh 0, NS3 helicase inh -15, DNA FID counter 2 and DAGLB inh 1.
For COc1ccc2oc(C(=O)N(Cc3ccco3)Cc3cccs3)c(C)c2c1 the results were core dimer inh 6, GRK2 inh 80*, DAGLB inh -5, GRK2 inh confirm 0 and FAM quench CP1 97.
`O=C(Nc1cccc(-c2ccc(N3CCOCC3)nn2)c1)c1ccccc1Cl` gave core dimer inh 0, GRK2 inh 1, DAGLB inh 1, GRK2 inh confirm 1 and FAM quench CP1 102.
CS(=O)(=O)NCc1ccccc1Br was read as GRK2 inh 0.
Screening COc1cccc(CC2(CO)CCCN(Cc3cn[nH]c3-c3cc(C)ccc3C)C2)c1 (centres undefined) returned core dimer inh 2, GPR7 antagonist 3, GRK2 inh 0, NS3 helicase inh -7, DNA FID counter 22, DAGLB inh 2, GRK2 inh confirm 3 and FAM quench CP1 97.
Screening CCOC(=O)C1(Cc2cccc(Cl)c2)CCCN(C(=O)CCOC)C1 (centres undefined) returned core dimer inh 0, GPR7 antagonist -10, GRK2 inh 0, NS3 helicase inh -4, DNA FID counter -19 and DAGLB inh 0.
For O=C(O)C1CC(c2ccccc2F)=NO1 (centres undefined) the results were core dimer inh -4, GPR7 antagonist -16, GRK2 inh 6, NS3 helicase inh -1, DNA FID counter 1, DAGLB inh -1, GRK2 CP2 -25 and FAM quench CP2 102.
`Cc1ccc(NC(=O)CCS(=O)(=O)c2ccc(Br)cc2)nc1` gave core dimer inh 0, GPR7 antagonist -4, GRK2 inh 0, NS3 helicase inh 7, DNA FID counter -3, DAGLB inh 2, GRK2 inh confirm 1 and FAM quench CP1 96.
`Cn1c2ccccc2c2cc([N+](=O)[O-])ccc21` gave core dimer inh 2, GPR7 antagonist -8, GRK2 inh 1, NS3 helicase inh -1, DNA FID counter 7 and DAGLB inh 0.
`COCCn1c(SC2CCCCC2=O)nnc1-c1ccncc1` (centres undefined) gave core dimer inh -4, GPR7 antagonist 5, GRK2 inh 9, NS3 helicase inh -1, DNA FID counter -8 and DAGLB inh -1.
